Laboratory results reported in ChEMBL document CHEMBL2321796, “Synthesis of 8-hydroxyquinoline derivatives as novel antitumor agents” (ACS Med Chem Lett, 2013).
≈ marks a conversion by molar mass, not a printed value. Calls of active or inactive are those of the source. No cut-off for these calls is given here.

Columns and labels:
[1] = Up-regulation of CLGN gene expression in human KYSE-150 cells at 8.5 ug/ml after 48 hrs; assay type: functional, cell-based
How it was run: (§1)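 KYSE150 esophageal cancer cells treated with 8.5 μg/mL for 48 h alongside a vehicle control. Total RNA extracted and gene expression change expressed as percent change in detection signal versus control.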

[2] = Down regulation of CCL5 gene expression in human KYSE-150 cells at 8.5 ug/ml after 48 hrs; assay type: functional, cell-based; how it was run: as §1
[3] = Solubility of the compound in physiological saline; assay type: physicochemical; details: buffer
Mus musculus [4] = experiment: Toxicity in human Hep3B cells xenografted athymic nude mouse assessed as changes in histological appearance of vital organs at 10 mg/kg, ip qd for 8 days by ematoxylin and eosin staining; assay type: organism-based, Hep 3B2; design: dose 10 mg/kg, route intraperitoneal; details: in vivo, 192 h
How it was run: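 Human Hep3B hepatocellular carcinoma cells grown as subcutaneous xenografts in athymic nude mice, five per group, given daily intraperitoneal injection at 10 mg/kg/day alongside vehicle controls. After 8 days of treatment, vital organs were collected, stained with hematoxylin and eosin, and examined for tissue damage at the histological level.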

Mus musculus [5] = experiment: Toxicity in human Hep3B cells xenografted athymic nude mouse assessed as mortality at 10 mg/kg, ip qd for 8 days; assay type: organism-based, Hep 3B2; design: dose 10 mg/kg, route intraperitoneal; details: in vivo, 192 h
How it was run: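 Athymic nude mice bearing subcutaneous human Hep3B hepatocellular carcinoma xenografts, five per group, received 10 mg/kg/day intraperitoneally once daily, with a vehicle-treated control group. Deaths were recorded over the treatment period.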

T47D [6] = experiment: Inhibition of colony formation in human T47D cells at 50 ug/ml after 24 hrs by anchorage-dependent clonogenicity assay; assay type: functional, cell-based
How it was run: (§2)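 Anchorage-dependent clonogenicity assay on K562 and T47D cells. Treatment at 50 μg/mL for 24 h, then colony formation scored as percent inhibition versus vehicle control.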

K562 [7] = experiment: Inhibition of colony formation in human K562 cells at 50 ug/ml after 24 hrs by anchorage-dependent clonogenicity assay; assay type: functional, cell-based; how it was run: as §2
Hs-578T [8] = experiment: Induction of morphological changes in human Hs578T cells at 50 ug/ml; assay type: functional, cell-based
MDA-MB-231 [9] = experiment: Induction of morphological changes in human MDA-MB-231 cells at 50 ug/ml; assay type: functional, cell-based
T47D [10] = experiment: Induction of morphological changes in human T47D cells at 50 ug/ml; assay type: functional, cell-based
T47D [11] = experiment: Ratio of CDDP IC50 to compound IC50 for human T47D cells; assay type: functional
K562 [12] = experiment: Cytotoxicity against human K562 cells after 48 hrs by MTS assay; assay type: functional
How it was run: (§3)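 MTS assay on cancer cell lines and nontumor NIH3T3 cells. MTS50 is the concentration giving 50% reduction of MTS signal versus control. Dose-response tests run in triplicate over three independent experiments, means ± SDs against vehicle control.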

T47D [13] = experiment: Cytotoxicity against human T47D cells after 48 hrs by MTS assay; assay type: functional; how it was run: as §3
[14] = Cytotoxicity against mouse NIH/3T3 cells after 48 hrs by MTS assay; assay type: cell-based, NIH3T3; details: read-out: MTS50; how it was run: as §3
[15] = Cytotoxicity against human Hep3B cells after 48 hrs by MTS assay; assay type: functional, Hep 3B2; how it was run: as §3
SK-HEP1 = experiment: Cytotoxicity against human SKHEP1 cells after 48 hrs by MTS assay; assay type: functional; how it was run: as §3
SAOS-2 = experiment: Cytotoxicity against human Saos2 cells after 48 hrs by MTS assay; assay type: functional; how it was run: as §3
Hs-578T [16] = experiment: Cytotoxicity against human Hs578T cells after 48 hrs by MTS assay; assay type: functional; how it was run: as §3
A549 = experiment: Cytotoxicity against human A549 cells after 48 hrs by MTS assay; assay type: functional; how it was run: as §3
MDA-MB-231 [17] = experiment: Cytotoxicity against human MDA-MB-231 cells after 48 hrs by MTS assay; assay type: functional; how it was run: as §3
K562 [18] = experiment: Cytotoxicity against human K562 cells at 50 ug/ml after 48 hrs by MTS assay relative to control; assay type: functional
How it was run: (§4)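 Single-concentration screen at 50 μg/mL against T-47D and K562 cells, activity expressed relative to a vehicle control set at 100. Means ± SDs from triplicated experiments.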

T47D [19] = experiment: Cytotoxicity against human T47D cells at 50 ug/ml after 48 hrs by MTS assay relative to control; assay type: functional; how it was run: as §4
Hep 3B2 = experiment: Antitumor activity against human Hep3B cells xenografted in athymic nude mouse assessed as disappearance of tumor at 10 mg/kg, ip qd for 8 days; assay type: functional, organism-based; design: dose 10 mg/kg; details: in the assay text read “for 9 days” for “for 8 days”
How it was run: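 Subcutaneous Hep3B hepatocellular carcinoma xenografts in athymic nude mice, five per group, vehicle control group. Dosing 10 mg/kg/day by daily intraperitoneal injection, 9 days. Tumor volume (mm3) followed, given as mean + SD, Student's t test. Vital organs examined by hematoxylin and eosin histology.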

O=Cc1ccc2cccc(O)c2n1
Activity [1]: 65.4% | Activity [2]: 53.4% | solubility [3]: Insoluble | Activity (Mus musculus [4]): Non-toxic | Activity (Mus musculus [5]): Non-toxic | inhibition (T47D [6]): Dose-dependent effect | inhibition (K562 [7]): Dose-dependent effect | Activity (Hs-578T [8]): Active | Activity (MDA-MB-231 [9]): Active | Activity (T47D [10]): Active | Ratio IC50 (T47D [11]): 4 | MTS50 (K562 [12]): 12.5 µg/mL | MTS50 (T47D [13]): 12.5 µg/mL | CC50 at 48 h [14]: 7 µg/mL (≈ 40.4 µM) | MTS50 [15]: 6.25 µg/mL | MTS50 (SK-HEP1): 12.5 µg/mL | MTS50 (SAOS-2): 12.5 µg/mL | MTS50 (Hs-578T [16]): 12.5 µg/mL | MTS50 (A549): >50 µg/mL | MTS50 (MDA-MB-231 [17]): 12.5 µg/mL | Activity (K562 [18]): 7% | Activity (T47D [19]): 8.37% | Activity (Hep 3B2): Active

COc1cccc2ccc(C)nc12
Activity (K562 [18]): 27.15% | Activity (T47D [19]): 37.92%

Cc1ccc2cccc(O)c2n1 [8-HYDROXY QUINALDINE]
Activity (K562 [18]): 34.46% | Activity (T47D [19]): 46.54%

Oc1cccc2cccnc12 [OXYQUINOLINE]
Activity (K562 [18]): 26.66% | Activity (T47D [19]): 52.6%

CCOc1cccc2ccc(C)nc12
Activity (K562 [18]): 21.38% | Activity (T47D [19]): 63.43%

Cc1ccc2cccc(OCCN3CCCCC3)c2n1
Activity (K562 [18]): 27.43% | Activity (T47D [19]): 69.2%

N#Cc1ccc2cccc(O)c2n1
Activity (K562 [18]): 23.08% | Activity (T47D [19]): 72.92%
